Test results from ChEMBL document CHEMBL3580590, “A Developability-Focused Optimization Approach Allows Identification of in Vivo Fast-Acting Antimalarials: N-[3-[(Benzimidazol-2-yl)amino]propyl]amides” (J Med Chem, 2015).
pIC50: −log10 of the molar value. ≈ marks a conversion by molar mass, not a printed value. Calls of active or inactive are those of the source. The calls are words filed in the database; no cut-off is given here.

How the values were obtained:
[1] = tested on: Plasmodium falciparum; assay: Antimalarial activity against Plasmodium falciparum 3D7A infected in red blood cells assessed as inhibition of parasite growth after 24 hrs by [3H]hypoxanthine incorporation assay; assay type: functional, organism-based
In short: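 P. falciparum 3D7 parasitized RBC (0.5% parasitemia, 2% hematocrit) in RPMI-1640 with 5% albumax and 5 μM hypoxanthine. 3H-hypoxanthine was then added for a further 24 h. Cells were harvested onto glass-fiber filters and incorporation was read by scintillation; IC50 was derived.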

[2] = tested on: Plasmodium falciparum; assay: Antimalarial activity against chloroquine and pyrimethamine-resistant Plasmodium falciparum W2 assessed as inhibition of parasite growth; assay type: functional, organism-based
In short: (§1)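 Growth inhibition by [3H]-hypoxanthine incorporation, which tracks parasite growth. Parasitised RBC culture (0.5% parasitemia, 2% haematocrit) in RPMI-1640 with 5% Albumax and 5 μM hypoxanthine, exposed to serial drug dilutions. Cells harvested onto glass-fibre filters, radioactivity counted, IC50 derived.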

[3] = tested on: Plasmodium falciparum; assay: Antimalarial activity against chloroquine and pyrimethamine-resistant Plasmodium falciparum V1/S assessed as inhibition of parasite growth; assay type: functional, organism-based; in short: as §1
[4] = Cytotoxicity against human HepG2 cells by ATP bioluminescene method; assay type: cell-based; conditions: read-out: TC50 (the source's name)
[5] = Kinetic solubility of the compound in DMSO/phosphate buffered saline at pH 7.4 by chemiluminescent nitrogen detection method; assay type: physicochemical; conditions: read-out: Kinetic_solubility
In short: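 Kinetic solubility from DMSO stock solution in phosphate-buffered saline, pH 7.4, quantified by chemiluminescent nitrogen detection.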

[6] = tested on: Plasmodium falciparum; assay: Antimalarial activity against erythrocytic stage of Plasmodium falciparum 3D70087/N9 infected in NSG mouse engrafted with human erythrocytes assessed as parasite killing at 100 mg/kg, po qd for 4 days starting from day 3 to day 6 after parasite infection measured 48 hrs after initiation of drug treatment by Giemsa-staining based microscopy; assay type: functional, organism-based
[7] = Oral bioavailability in CD1 mouse at 10 mg/kg administered via gavage by LC-MS/MS analysis; assay type: ADME, organism-based; conditions: in vivo
In short: (§2)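 Mice were dosed IV at 1 mg/kg (0.1 mg/mL in 20% encapsine, 5% DMSO in saline) or PO at 10 mg/kg (1 mg/mL suspension in 1% methylcellulose), 10 mL/kg each. After IV dosing, blood was sampled from 5 min to 24 h. Blood was mixed 1:1 with 0.1% saponine and frozen at −80 °C. Samples were acetonitrile-extracted and analyzed by positive-ESI LC-MS/MS.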

[8] = Clearance in CD1 mouse at 1 mg/kg, iv by LC-MS/MS analysis; assay type: ADME, organism-based; conditions: in vivo; in short: as §2
[9] = Solubility of the compound in fasted state simulated intestinal fluid; assay type: ADME
[10] = tested on: Plasmodium falciparum; conditions: 3D70087/N9, 100 mg/kg
[11] = biological target: Voltage-gated inwardly rectifying potassium channel KCNH2 (Homo sapiens, UniProt Q12809); assay: Inhibition of human ERG by IonWorks electrophysiology
Sequence of Voltage-gated inwardly rectifying potassium channel KCNH2 (Q12809 whole entry): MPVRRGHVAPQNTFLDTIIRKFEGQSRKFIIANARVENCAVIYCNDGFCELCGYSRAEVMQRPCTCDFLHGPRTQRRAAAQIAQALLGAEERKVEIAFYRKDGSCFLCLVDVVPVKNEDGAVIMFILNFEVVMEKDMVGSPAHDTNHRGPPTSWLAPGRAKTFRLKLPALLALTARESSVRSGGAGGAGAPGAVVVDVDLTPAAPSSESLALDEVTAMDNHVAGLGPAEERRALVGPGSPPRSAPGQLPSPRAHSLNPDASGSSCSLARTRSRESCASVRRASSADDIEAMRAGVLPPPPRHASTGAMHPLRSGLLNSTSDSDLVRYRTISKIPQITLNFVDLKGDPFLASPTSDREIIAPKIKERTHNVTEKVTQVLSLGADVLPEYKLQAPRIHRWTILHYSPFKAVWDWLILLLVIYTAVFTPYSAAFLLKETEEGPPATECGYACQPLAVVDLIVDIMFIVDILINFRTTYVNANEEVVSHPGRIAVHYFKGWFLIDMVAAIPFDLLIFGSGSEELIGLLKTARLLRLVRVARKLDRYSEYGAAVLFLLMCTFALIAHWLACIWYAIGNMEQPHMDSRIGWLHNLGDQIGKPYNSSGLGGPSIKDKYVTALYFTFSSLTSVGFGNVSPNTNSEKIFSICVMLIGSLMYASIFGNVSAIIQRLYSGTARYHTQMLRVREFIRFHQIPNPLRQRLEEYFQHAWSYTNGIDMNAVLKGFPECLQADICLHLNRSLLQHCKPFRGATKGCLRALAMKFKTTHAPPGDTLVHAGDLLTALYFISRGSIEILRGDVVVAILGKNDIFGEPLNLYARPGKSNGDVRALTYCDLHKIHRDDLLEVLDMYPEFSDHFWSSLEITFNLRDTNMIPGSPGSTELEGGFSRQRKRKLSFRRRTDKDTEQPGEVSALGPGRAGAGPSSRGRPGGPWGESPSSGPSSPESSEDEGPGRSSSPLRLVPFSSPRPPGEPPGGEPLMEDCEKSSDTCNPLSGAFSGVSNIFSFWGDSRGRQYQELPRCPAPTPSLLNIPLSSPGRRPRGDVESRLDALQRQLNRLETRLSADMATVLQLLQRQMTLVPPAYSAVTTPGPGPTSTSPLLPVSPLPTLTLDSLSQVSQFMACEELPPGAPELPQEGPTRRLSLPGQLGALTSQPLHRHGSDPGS

[12] = Selectivity index, ratio of TC50 for human HepG2 cells to IC50 for Plasmodium falciparum 3D7A; assay type: toxicity, cell-based; conditions: read-out: Selectivity Index

| Compound | pIC50 [1] | also measured |
| --- | --- | --- |
| O=C(NCCCNc1nc2cccnc2[nH]1)c1cc(Cl)cc(Cl)c1 | 5.60 |  |
| N#Cc1ccc2[nH]c(NCCCNC(=O)c3cc(Cl)cc(Cl)c3)nc2c1 | 5.83 |  |
| O=C(O)c1cccc(C(=O)NCCCNc2nc3ccccc3[nH]2)c1 | < 5.30 |  |
| O=C(NCCCNc1nc2ccncc2[nH]1)c1cc(Cl)cc(Cl)c1 | 5.97 |  |
| O=C(NCCCNc1nc2ccccc2[nH]1)c1ccc2c(c1)OCCO2 | 5.78 |  |
| CN(C)C(=O)c1cccc(C(=O)NCCCNc2nc3ccccc3[nH]2)c1 | < 5.30 |  |
| Cc1ccc(C(=O)NCCCNc2nc3ccccc3[nH]2)o1 | 5.65 |  |
| O=C(NCCCNc1nc2ccccc2[nH]1)C1CCC(CO)CC1 (stereo unspecified) | < 5.30 |  |
| O=C(NCCCNc1nc2ccccc2[nH]1)c1cccc(Cl)c1Cl | 5.47 |  |
| O=C(NCCCNc1nc2ccccc2[nH]1)c1cccc(CO)c1 | < 5.30 |  |
| O=C(NCCCNc1nc2c(F)cccc2[nH]1)c1cc(Cl)cc(Cl)c1 | 6.52 |  |
| CN1CCN(Cc2ccc(C(=O)NCCCNc3nc4ccccc4[nH]3)cc2)CC1 | < 5.30 |  |
| CN(C)Cc1ccc(C(=O)NCCCNc2nc3ccccc3[nH]2)cc1 | 5.65 |  |
| CCc1nc(N)nc(N)c1-c1ccc(Cl)cc1 [PYRIMETHAMINE] | 7.17 | pIC50 [2]: < 4.70; pIC50 [3]: < 4.70 |
| O=C(NCCCNc1nc2ccccc2[nH]1)c1ccc(Cl)c(Cl)c1 | 6.77 |  |
| O=C(NCCCCc1nc2ccccc2[nH]1)c1cc(Cl)cc(Cl)c1 | < 5.30 |  |
| O=C(NCCCNc1nc2ccccc2[nH]1)c1cccc(Cl)c1 | 6.52 |  |
| O=C(NCCCCNc1nc2ccccc2[nH]1)c1cc(Cl)cc(Cl)c1 | 6.40 |  |
| O=C(NCCCNc1nc2ccccc2[nH]1)C1CCC(O)CC1 (stereo unspecified) | < 5.30 |  |
| O=C(NCCCNc1nc2ccccc2[nH]1)c1ccc(Cl)cc1 | 5.97 |  |
| O=C(NCCCNc1nc2ccccc2[nH]1)c1cc(F)cc(F)c1 | 6.49 |  |
| O=C(NCCCNc1nc2ccccc2[nH]1)c1ccncc1 | < 5.30 |  |
| COc1cc(OC)cc(C(=O)NCCCNc2nc3ccccc3[nH]2)c1 | 6.48 |  |
| N#Cc1ccc(C(=O)NCCCNc2nc3ccccc3[nH]2)cc1F | 5.86 |  |

| Compound | pIC50 [1] | also measured |
| --- | --- | --- |
| O=C(NCCCNc1nc2ccccc2[nH]1)c1cc(Cl)cc(Cl)c1 | 7.03 | pIC50 [2]: 6.39; pIC50 [3]: 5.99; CC50 [4]: 36300 nM; solubility kinetic [5]: 239 µM (≈ 86.8 µg/mL); Activity [6]: Active; bioavailability [7]: 81%; clearance [8]: 39.7 mL/min/kg; solubility [9]: > 100 µg/mL; inhibition [10]: Active |
| CN(CCCNc1nc2ccccc2[nH]1)C(=O)c1cc(Cl)cc(Cl)c1 | < 5.30 |  |
| O=C(NCCCNc1nc2ccccc2[nH]1)C1CCOCC1 | 5.58 |  |
| O=C(NC1CCN(c2nc3ccccc3[nH]2)C1)c1cc(Cl)cc(Cl)c1 (stereo unspecified) | < 5.30 |  |
| O=C(NCCCNc1nc2ccccc2[nH]1)c1ccc2c(c1)CCO2 | 5.49 |  |
| COC(=O)c1ccc2[nH]c(NCCCNC(=O)c3cc(Cl)cc(Cl)c3)nc2c1 | 6.82 | CC50 [4]: 25700 nM; solubility kinetic [5]: 29 µM (≈ 12.2 µg/mL) |
| O=C(Nc1cccc(-c2nc3ccccc3[nH]2)c1)c1cc(Cl)cc(Cl)c1 | 5.82 | pIC50 [11]: < 4.83; CC50 [4]: 26300 nM; solubility kinetic [5]: 64 µM (≈ 24.5 µg/mL); selectivity ratio [12]: 17.3 |
| O=C(NCCCNc1nc2ccccc2[nH]1)c1cccc(CN2CCCC2)c1 | < 5.30 |  |
| O=C(NCCCNc1nc2ccccc2[nH]1)c1ccnc(C(F)(F)F)c1 | 6.60 | CC50 [4]: > 100000 nM; solubility kinetic [5]: 349 µM (≈ 127 µg/mL) |
| COc1cccc(C(=O)NCCCNc2nc3ccccc3[nH]2)c1 | 6.03 |  |
| CC(CNC(=O)c1cc(Cl)cc(Cl)c1)CNc1nc2ccccc2[nH]1 (stereo unspecified) | 6.28 |  |
| O=C(NCCNc1nc2ccccc2[nH]1)c1cc(Cl)cc(Cl)c1 | 5.74 |  |
| O=C(NCCCNc1nc2ccccc2[nH]1)c1cc(Cl)ccc1Cl | 5.92 |  |
| O=C(NCC(O)CNc1nc2ccccc2[nH]1)c1cc(Cl)cc(Cl)c1 (stereo unspecified) | 5.86 |  |
| O=C(O)c1ccc2[nH]c(NCCCNC(=O)c3cc(Cl)cc(Cl)c3)nc2c1 | < 5.30 |  |
| CN(CCCNC(=O)c1cc(Cl)cc(Cl)c1)c1nc2ccccc2[nH]1 | 5.74 |  |
| Cn1cccc1C(=O)NCCCNc1nc2ccccc2[nH]1 | < 5.30 |  |
| O=C(NCCCNc1nc2ccccc2[nH]1)c1cncc(Cl)c1 | 6.34 |  |
| O=C(NCCCNc1nc2ccccc2[nH]1)c1ccccc1Cl | 5.98 |  |
| Cn1c(NCCCNC(=O)c2cc(Cl)cc(Cl)c2)nc2ccccc21 | < 5.30 |  |
| O=C(NCCCNc1nc2ccccc2[nH]1)c1c(Cl)cccc1Cl | < 5.30 |  |
| CS(=O)(=O)Nc1cccc(C(=O)NCCCNc2nc3ccccc3[nH]2)c1 | < 5.30 |  |
| O=C(NCCCNc1nc2ccccc2[nH]1)c1cc(Cl)c(O)c(Cl)c1 | < 5.30 |  |
| O=C(NCCCNc1nc2ccccc2[nH]1)c1ccccc1 | 5.50 |  |

| Compound | pIC50 [1] | also measured |
| --- | --- | --- |
| O=C(NCC1(CNc2nc3ccccc3[nH]2)CC1)c1cc(Cl)cc(Cl)c1 | 5.99 |  |
| CC(CCNC(=O)c1cc(Cl)cc(Cl)c1)Nc1nc2ccccc2[nH]1 (stereo unspecified) | 5.80 |  |
| O=C(NCCCNc1nc2ccccc2[nH]1)C1CCCCC1 | 5.74 |  |
| O=C(NCCCNc1nc2ccccc2[nH]1)c1cccc(O)c1 | < 5.30 |  |
| O=C(NCCCNc1nc2ccccc2[nH]1)c1cccc(OC(F)(F)F)c1 | 6.43 |  |
| Cc1ccc(C(=O)NCCCNc2nc3ccccc3[nH]2)s1 | 5.74 |  |
| CC(C)(C)OC(=O)N1CCC(C(=O)NCCCNc2nc3ccccc3[nH]2)CC1 | 6.05 | pIC50 [11]: < 4.30; CC50 [4]: > 100000 nM; solubility kinetic [5]: 393 µM (≈ 158 µg/mL); selectivity ratio [12]: > 111 |
| O=C(NCCCNc1nc2ccccc2[nH]1)c1cccnc1 | < 5.30 |  |
| O=C(NCCCNc1nc2ccccc2[nH]1)C1CCNCC1 | < 5.30 |  |
| O=C(NCCCNc1nc2ccccc2[nH]1)c1ccc(Cl)cc1Cl | 5.39 |  |
| O=C(NCCCNc1nc2ccccc2[nH]1)c1ccc(CN2CCCC2)cc1 | 5.64 | CC50 [4]: > 100000 nM; solubility kinetic [5]: 322 µM (≈ 122 µg/mL) |
| O=C(Cc1cccc(Cl)c1)NCCCNc1nc2ccccc2[nH]1 | 6.18 |  |
| O=C(CCNC(=O)c1cc(Cl)cc(Cl)c1)Nc1nc2ccccc2[nH]1 | 5.38 |  |
| Cc1cccc(C(=O)NCCCNc2nc3ccccc3[nH]2)c1 | 6.01 |  |
| O=C(NCCCNc1nc2ccccc2[nH]1)c1cccc(C(F)(F)F)c1 | 6.85 |  |
| O=C(c1cc(Cl)cc(Cl)c1)N1CCN(c2nc3ccccc3[nH]2)CC1 | 5.60 |  |
| COC(=O)c1cccc(C(=O)NCCCNc2nc3ccccc3[nH]2)c1 | 6.20 |  |
| O=C(NCCCNc1nc2ccccc2[nH]1)c1ccccn1 | < 5.30 |  |
| O=C(NC1(c2nc3ccccc3[nH]2)CC1)c1cc(Cl)cc(Cl)c1 | < 5.30 |  |
| O=C(NCCCNc1nc2ccccc2[nH]1)c1ccc2c(c1)OCO2 | 5.47 |  |
| COc1c(Cl)cc(C(=O)NCCCNc2nc3ccccc3[nH]2)cc1Cl | 7.00 |  |
| O=C(NCCCNc1nc2cc(F)ccc2[nH]1)c1cc(Cl)cc(Cl)c1 | 6.92 |  |
| N#Cc1cccc(C(=O)NCCCNc2nc3ccccc3[nH]2)c1 | 6.42 |  |
